Measurements: publication PMC2909692 (Nuclear medicine and biology, 2010)
pKi: −log10 of the molar value. “And” between values parts separate entries of the source, which are not always exact repeats. Equal values may be shown once. Read-outs that look alike come from different tables or passages of the source.

Legend:
[1] = biological target: VMAT2 (Rattus norvegicus, UniProt Q01827); assay: small animal PET imaging with [18F]AV-133 in 6-OHDA unilateral lesioned rats; assay type: in vivo
Method in brief: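 Male Sprague Dawley rats with a unilateral left 6-OHDA lesion passed an apomorphine rotation check (0.05 mg/kg s.c., day 21). Under 1.5-2.5% isoflurane, each received [18F]AV-133 (50-57 MBq) by tail vein and was imaged dynamically for 4 hrs (5 min frames, then 15 min frames). ROI analysis on reconstructed images gave % change = ((R striatum − cerebellum) − (L striatum − cerebellum))/(R striatum − cerebellum) × 100.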

[2] = biological target: dopamine transporter (DAT) (Rattus norvegicus, UniProt P23977); assay: quantitative in vitro autoradiography with [125I]IPT on rat brain sections; assay type: binding
dopamine transporter (DAT), sequence (P23977 whole entry): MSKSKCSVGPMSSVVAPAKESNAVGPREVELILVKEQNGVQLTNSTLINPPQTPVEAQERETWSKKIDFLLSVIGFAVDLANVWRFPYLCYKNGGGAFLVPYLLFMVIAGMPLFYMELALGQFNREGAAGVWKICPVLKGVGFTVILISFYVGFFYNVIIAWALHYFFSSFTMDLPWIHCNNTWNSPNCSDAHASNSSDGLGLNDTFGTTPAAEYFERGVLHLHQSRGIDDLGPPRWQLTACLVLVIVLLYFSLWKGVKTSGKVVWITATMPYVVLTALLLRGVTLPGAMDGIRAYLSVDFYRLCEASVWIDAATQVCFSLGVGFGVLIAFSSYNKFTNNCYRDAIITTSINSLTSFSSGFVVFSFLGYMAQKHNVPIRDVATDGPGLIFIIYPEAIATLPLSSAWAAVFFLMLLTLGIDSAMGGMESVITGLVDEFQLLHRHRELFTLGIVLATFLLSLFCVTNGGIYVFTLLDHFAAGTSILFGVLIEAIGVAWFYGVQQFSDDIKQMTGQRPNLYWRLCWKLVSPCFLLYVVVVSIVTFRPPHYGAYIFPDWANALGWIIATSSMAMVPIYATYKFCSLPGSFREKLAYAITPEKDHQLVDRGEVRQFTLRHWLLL
Method in brief: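 Brains from lesioned rats were frozen in OCT, and 20 μm coronal cryosections were desiccated 2 hrs at 4 °C, then stored at −70 °C. Sections were preincubated 20 min at room temperature in 50 mM Na2HPO4/0.32 M sucrose pH 7.4, then incubated 2 hrs with [125I]IPT (13-19 Bq/μL). Rinses: cold buffer 2 × 30 min, then cold water. Film exposure was 24 hrs with 125I homogenate standards (0.04-1.48 kBq/mg). Change = ((R−CB)−(L−CB))/(R−CB)×100, averaged over sections.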

[3] = normal rats, ref [23]-[25], cited from earlier work
[4] = biological target: T1, SERT (Rattus norvegicus, UniProt P31652); assay type: in vivo
T1 sequence (P31652 whole entry): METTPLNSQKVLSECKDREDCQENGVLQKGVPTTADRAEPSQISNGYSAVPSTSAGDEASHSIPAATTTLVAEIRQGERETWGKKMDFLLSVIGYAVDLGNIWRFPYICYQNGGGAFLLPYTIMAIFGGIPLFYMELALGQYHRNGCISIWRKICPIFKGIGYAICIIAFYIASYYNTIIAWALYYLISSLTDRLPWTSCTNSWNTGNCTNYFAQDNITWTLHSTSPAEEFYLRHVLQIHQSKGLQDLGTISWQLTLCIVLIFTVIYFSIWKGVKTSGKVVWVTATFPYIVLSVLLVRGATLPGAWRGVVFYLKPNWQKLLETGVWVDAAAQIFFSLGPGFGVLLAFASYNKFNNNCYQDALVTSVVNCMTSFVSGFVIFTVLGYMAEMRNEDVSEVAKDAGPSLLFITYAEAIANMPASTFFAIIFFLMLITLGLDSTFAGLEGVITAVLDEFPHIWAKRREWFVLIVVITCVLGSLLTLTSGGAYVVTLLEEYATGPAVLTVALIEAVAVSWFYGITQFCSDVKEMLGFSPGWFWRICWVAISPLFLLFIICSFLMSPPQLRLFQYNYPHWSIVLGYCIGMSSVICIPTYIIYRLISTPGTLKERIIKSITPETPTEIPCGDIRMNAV
Method in brief: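 Rats under 1.5-2.5% isoflurane were scanned on a Philips Mosaic animal PET after tail-vein [18F]FPBM (37-51 MBq lesioned; 43-57 MBq normal controls). Dynamic acquisition ran 4 hrs: 5-min frames for 2 hrs, then 15-min frames. Lesioned rats were apomorphine-screened (0.05 mg/kg s.c.) and rescanned 7-20 days later. ROI time-activity points were summed per region; left-striatum change = ((R−CB)−(L−CB))/(R−CB)×100.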

[5] = biological target: T1, SERT; assay: quantitative in vitro autoradiography with [18F]FPBM on rat brain sections; assay type: binding; settings: n = 3
Method in brief: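 Coronal 20 μm cryostat sections from left-lesioned (6-OHDA) male Sprague Dawley rat brains were preincubated for 20 min at room temperature in 50 mM Tris/120 mM NaCl, pH 7.4, then dried. They were incubated for 1 hr at room temperature in that buffer containing [18F]FPBM (166-178 Bq/μL), rinsed cold 2 × 45 min, and exposed to film for 24 hrs with calibration standards. % change = ((R − cerebellum) − (L − cerebellum))/(R − cerebellum) × 100, averaged over rostral-striatum sections.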

[6] = biological target: serotonin transporter (SERT); settings: read-out: Ki (affinity); in vitro binding assays; ref [23]-[25]; cited from earlier work
[7] = biological target: T1, SERT; assay: regional brain biodistribution of [18F]FPBM in PCA-treated and control rats; assay type: in vivo; settings: 60 min, n = 6
Method in brief: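 Male Sprague Dawley rats (12, split into two groups) received PCA 5 mg/kg i.p. or saline daily for 2 consecutive days. Six days later they were given [18F]FPBM i.v. and killed under isoflurane 60 min post-injection. Radioactivity distribution was measured in brain regions only, not peripheral organs.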

VMAT2, sequence (Q01827 whole entry): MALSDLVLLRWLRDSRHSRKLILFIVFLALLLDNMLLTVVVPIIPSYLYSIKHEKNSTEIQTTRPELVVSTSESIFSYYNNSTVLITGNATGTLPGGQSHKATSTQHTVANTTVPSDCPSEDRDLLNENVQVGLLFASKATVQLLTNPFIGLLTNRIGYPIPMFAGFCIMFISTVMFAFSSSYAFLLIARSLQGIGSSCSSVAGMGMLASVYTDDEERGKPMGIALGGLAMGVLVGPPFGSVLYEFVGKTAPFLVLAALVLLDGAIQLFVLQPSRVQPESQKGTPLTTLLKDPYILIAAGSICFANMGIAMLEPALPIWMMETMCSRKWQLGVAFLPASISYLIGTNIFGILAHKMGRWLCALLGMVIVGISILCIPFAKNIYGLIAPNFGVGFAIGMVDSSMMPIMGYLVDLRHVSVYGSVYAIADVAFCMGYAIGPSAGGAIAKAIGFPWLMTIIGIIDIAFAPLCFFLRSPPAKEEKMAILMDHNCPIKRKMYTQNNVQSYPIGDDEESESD

SMILES: COc1cc2c(cc1OCCCF)CCN1CC(CC(C)C)C(O)CC21 (single isomer, unassigned; (+)) [[^18F]AV-133, (+)-2-Hydroxy-3-isobutyl-9-(3-fluoropropoxy)-10-methoxy-1,2,3,4,6,7-hexahydro-11bH-benzo[a]quinolizine]
- percent binding change in the left striatum (PET) ([1]; 6-OHDA lesioned rat #1, n = 1): −87%
- percent binding change in the left striatum (PET) ([1]; 6-OHDA lesioned rat #2, n = 1): −72%
- percent binding change in the left striatum (PET) ([1]; 6-OHDA lesioned rat #3, n = 1): −91%

SMILES: COC(=O)C1C(c2ccc(Cl)cc2)CC2CCC1N2CC=C[125I] (stereo not drawn) [[^125I]IPT, N-(3′-[^125I]-iodopropen-2′-yl)-2-beta-carbomethoxy-3-beta-(4-chlorophenyl) tropane]
- percent change in binding in the left striatum (in vitro autoradiography) ([2]; 6-OHDA lesioned rat #1): −66%
- percent change in binding in the left striatum (in vitro autoradiography) ([2]; 6-OHDA lesioned rat #2): −56%
- percent change in binding in the left striatum (in vitro autoradiography) ([2]; 6-OHDA lesioned rat #3): −81%

SMILES: CN(C)Cc1cc(OCCC[18F])ccc1Sc1ccccc1N [[^18F]FPBM, 2-(2′-((dimethylamino)methyl)-4′-(3-[^18F]-fluoropropoxy)phenylthio)benzenamine]
- brain uptake ([3]; 2 min post-injection): 0.99 % dose/g
- target to non-target ratio ([3]; 120 min post-injection): 7.7
- percent binding change in the left striatum (PET), individual scans ([4]; 6-OHDA lesioned rat #1, 10 days between scans): −12% and −10%
- average percent binding change in the left striatum (PET) ([4]; 6-OHDA lesioned rat #1, n = 2 scans): −11%
- percent binding change in the left striatum (PET), individual scans ([4]; 6-OHDA lesioned rat #2, 20 days between scans): −1% and −7%
- average percent binding change in the left striatum (PET) ([4]; 6-OHDA lesioned rat #2, n = 2 scans): −4%
- percent binding change in the left striatum (PET), individual scans ([4]; 6-OHDA lesioned rat #3, 7 days between scans): −42% and −44%
- average percent binding change in the left striatum (PET) ([4]; 6-OHDA lesioned rat #3, n = 2 scans): −43%
- percent binding change in the left striatum (PET), individual rats ([4]; normal control rats, individual values): +4.5% and −3.5%
- average percent binding change in the left striatum (PET) ([4]; normal control rats, n = 2 separate rats, left vs right striatum): +0.5%
- averaged percent binding reduction of the left rostral striatum brain sections (in vitro autoradiography) ([5]; 6-OHDA lesioned rat #1, rostral striatum sections): −5.9%
- averaged percent binding reduction of the left rostral striatum brain sections (in vitro autoradiography) ([5]; 6-OHDA lesioned rat #2, rostral striatum sections): +2.3%
- averaged percent binding reduction of the left rostral striatum brain sections (in vitro autoradiography) ([5]; 6-OHDA lesioned rat #3, rostral striatum sections): −37.3%
- pKi [6]: 9.42
- ratio vs. CB ± SD, cerebellum ([7]; PCA-treated rats): 1.00 ± 0.34
- ratio vs. CB ± SD, cortex ([7]; PCA-treated rats): 1.93 ± 0.58
- ratio vs. CB ± SD, hippocampus ([7]; PCA-treated rats): 2.29 ± 0.56
- ratio vs. CB ± SD, hypothalamus ([7]; PCA-treated rats): 3.87 ± 0.88
- ratio vs. CB ± SD, remainder ([7]; PCA-treated rats): 2.27 ± 0.53
- ratio vs. CB ± SD, striatum ([7]; PCA-treated rats): 2.90 ± 1.00
- ratio vs. CB ± SD, cerebellum ([7]; control rats): 1.00 ± 0.33
- ratio vs. CB ± SD, cortex ([7]; control rats): 3.39 ± 1.28
- ratio vs. CB ± SD, hippocampus ([7]; control rats): 3.09 ± 1.10
- ratio vs. CB ± SD, hypothalamus ([7]; control rats): 4.61 ± 1.44
- ratio vs. CB ± SD, remainder ([7]; control rats): 3.12 ± 1.12
- ratio vs. CB ± SD, striatum ([7]; control rats): 3.70 ± 1.21
